The term MIC90 denotes the lowest concentration that inhibits either 90% of growth or 90% of the strains tested, depending on the study.

Values after ≈ are worked out from the molar mass of the structure shown. A value given as a limit tells only on which side of the number the result lay.

The source of these data is ChEMBL document CHEMBL5131498, “Synthesis and biological evaluation of orally active prodrugs and analogs of para-aminosalicylic acid (PAS)” (Eur J Med Chem, 2022).

Assay type in all cases: functional
The test system of experiment [1] is Mycobacterium tuberculosis. Description: Antimycobacterial activity against PAS resistant Mycobacterium tuberculosis H37Rv harboring E153A mutant assessed as inhibition of bacterial growth measured after 2 weeks by microbroth dilution method. The method in brief:
(§1)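 Diluted 1000-fold into 96-well plates with 2-fold serial compound dilutions and incubated at 37 °C for 2 weeks. Growth scored by mirror at 1 and 2 weeks. MIC is the lowest concentration completely inhibiting growth; tested in duplicate. DMSO, isoniazid and linezolid served as controls.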

Experiment [2] has as its system Mycobacterium tuberculosis. Description: Antimycobacterial activity against PAS resistant Mycobacterium tuberculosis H37Rv harboring S150G mutant assessed as inhibition of bacterial growth measured after 2 weeks by microbroth dilution method. In a few lines: as §1
Experiment [3] has as its system Mycobacterium tuberculosis. Description: Antimycobacterial activity against extensively drug resistant Mycobacterium tuberculosis H37Rv assessed as inhibition of bacterial growth measured after 2 weeks by microbroth dilution method. The settings on record: 336 h. The method in brief: as §1
(Broth dilution looks for growth in wells or tubes with falling amounts of substance.)

The subject of experiment [4] is Mycobacterium tuberculosis. Description: Antimycobacterial activity against multidrug resistant Mycobacterium tuberculosis H37Rv assessed as inhibition of bacterial growth measured after 2 weeks by microbroth dilution method. The settings on record: 336 h. The method in brief:
as §1

Experiment [5] deals with Mycobacterium tuberculosis. Nature of the experiment: Antimycobacterial activity against PAS resistant Mycobacterium tuberculosis H37Rv harboring R49W mutant assessed as inhibition of bacterial growth measured after 2 weeks by microbroth dilution method. The method in brief:
as §1

For the compound `CC(=O)NC[C@H]1CN(c2ccc(N3CCOCC3)c(F)c2)C(=O)O1` [LINEZOLID], the MIC90 is 1.9 µM (≈ 0.641 µg/mL) in experiment [1]; 1.9 µM (≈ 0.641 µg/mL) in experiment [2]; 0.9 µM (≈ 0.304 µg/mL) in experiment [3]; 0.8 µM (≈ 0.27 µg/mL) in experiment [4]; 1.9 µM (≈ 0.641 µg/mL) in experiment [5].

For the compound `NNC(=O)c1ccncc1` [ISONIAZID], the MIC90 worked out at 0.3 µM (≈ 0.0411 µg/mL) in experiment [1]; 0.3 µM (≈ 0.0411 µg/mL) in experiment [2]; 6.3 µM (≈ 0.864 µg/mL) in experiment [3]; 0.4 µM (≈ 0.0549 µg/mL) in experiment [4]; 0.3 µM (≈ 0.0411 µg/mL) in experiment [5].

Take `Nc1ccc(C(=O)O)c(O)c1` [AMINOSALICYLIC ACID]: the MIC90 in experiment [1] was 12.5 µM (≈ 1.91 µg/mL); in experiment [2] it was 12.5 µM (≈ 1.91 µg/mL); in experiment [3], at least 50 µM; in experiment [4], 0.2 µM (≈ 0.0306 µg/mL); in experiment [5], 12.5 µM (≈ 1.91 µg/mL).

With `Nc1cc(O)c(C(=O)O)cc1F`, the MIC90 entry in experiment [1] was “>=50 uM”; in experiment [2], “>=50 uM”; in experiment [3] it was at least 50 µM; in experiment [4], 6.3 µM (≈ 1.08 µg/mL); in experiment [5], “>=50 uM”.
